Hits are enriched below; roughly 4.3% of the tested compounds scored in any of these assays.
Hep lipid drop: inhibitors of hepatocyte lipid droplet formation, primary screen, imaging, high-throughput imaging, BODIPY stain; AML12 mouse hepatocytes, oleate lipid droplets; AID 1656, 2009; 240,000 tested, 0.4% active; inhibition, % at 6.5 µM;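 active = lipid droplet intensity inhibited by at least 50%, with more than 500 cells counted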
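Material: mouse AML12 hepatocyte cell line, fixed after treatment; Timing: compound with oleate, overnight; Technique: high-content imaging of BODIPY-stained droplets and DAPI nuclei; Probe or stimulus: oleate, 100 µM final; Dosing: compound at 6.5 µM only.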
SR-BI DiI-HDL act: activators of SR-BI mediated DiI-HDL uptake, primary screen, ldlA[mSR-BI] CHO cells, DiI fluorescence | activation, % at 12.5 µM | 3 h; 100 = double the neutral-control signal | 320,000 tested, 0.096% active;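 active = mean replicate activation of at least 60% and every replicate at or above 60%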
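Assay system: LDL receptor-deficient CHO ldlA cells overexpressing murine SR-BI / Medium: BSA-supplemented, HEPES-buffered Ham's F12, pH 7.4 / Probe or stimulus: DiI-labelled HDL at 10 µg/mL final / Timing: compound with DiI-HDL co-incubation, 3 h at 37 °C / Technique: bottom-read cell fluorescence after medium removal, ex 550/em 595 nm / Measure: HDL uptake via cellular fluorescence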
AHR activator: AHR activators, primary screen, cell-based, luminescence, luciferase reporter, human; AHR-responsive luciferase reporter cells; activation, % at 5 µM; AID 2796, 2010; 320,000 tested, 2.5% active; in the data active = activation above about 47%
SR-BI DiI inh: inhibitors of SR-BI mediated HDL lipid uptake, primary screen, ldlA[mSR-BI] cells, fluorescence, single point; Scavenger receptor class B member 1 (Mus musculus), Q61009; AID 488896, 2010; ldlA[mSR-BI] CHO cells, DiI-HDL uptake fluorescence, 3 h; 320,000 tested, 0.96% active; inhibition, % at 12.5 µM;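 active = mean replicate inhibition of at least 70% and a set share of replicates each scoring 70 or more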
CR mimetic SO: reduction of superoxide in aged yeast, primary screen, HTS | S. cerevisiae aged cells, superoxide DHE fluorescence; stronger effect = lower value | superoxide response (% of plate mean), % at 10 µM | 330,000 tested, 0.18% active | AID 2690, 2010;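 active = superoxide response under a set limit, about three screen SD below normal, cut at about 65% in these data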;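 also: yeast aged for seven days with compound at 30 °C before DHE staining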
SMARCA2 act: SMARCA2 (BRM) function activators, primary screen, cell-based, luminescence, high throughput; MG213 cells, MMTV-luciferase reporter, dexamethasone, overnight; activation, % at 9.1 µM; 370,000 tested, 1% active; AID 652017, 2013; in the data active = activation above about 7.8%
AHR act confirm: AHR activators, confirmation, cell-based, luminescence, luciferase reporter, human; shares compounds with AHR activator; 2,300 tested, 87% active; activation, % at 9 µM; human cells, AHR-responsive luciferase reporter; in the data active = activation above about 49%;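 also: HepG2 hepatoma cells carrying a DRE-driven firefly luciferase reporter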
PXR counter: human PXR activators, counter-screen for AHR activator project, cell-based, luciferase luminescence; shares compounds with AHR activator; cell-based PXR reporter; activation, % at 11.6 µM; 2,300 tested, 88% active; AID 434939, 2010; in the data active = activation above about 11%;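 also: human hepatoma DPX-2 cells expressing full-length human PXR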
Target sequence (O75469 whole entry, looked up): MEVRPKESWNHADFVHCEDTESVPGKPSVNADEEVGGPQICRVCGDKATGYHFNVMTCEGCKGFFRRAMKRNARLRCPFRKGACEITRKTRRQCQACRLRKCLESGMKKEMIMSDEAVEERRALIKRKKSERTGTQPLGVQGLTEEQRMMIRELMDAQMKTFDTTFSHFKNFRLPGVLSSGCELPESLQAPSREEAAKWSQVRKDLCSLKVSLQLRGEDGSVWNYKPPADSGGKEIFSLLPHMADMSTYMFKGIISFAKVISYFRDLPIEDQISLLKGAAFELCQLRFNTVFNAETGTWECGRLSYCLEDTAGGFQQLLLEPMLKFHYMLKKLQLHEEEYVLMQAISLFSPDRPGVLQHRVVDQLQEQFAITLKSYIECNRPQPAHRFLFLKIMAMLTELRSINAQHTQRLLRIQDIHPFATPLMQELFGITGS
Each line names hits and unclear results; the compound was inactive in the other large screens (follow-up assays come after a bar, where shown).

CCN1CCN(Cc2ccc(NC(=O)c3ccc(C)c(NC(=O)c4ccc5n[nH]nc5c4)c3)cc2C(F)(F)F)CC1	none
c1ccc2c(c1)CCN(c1nc3cc4c(cc3s1)OCO4)C2	AHR activator 103 | AHR act confirm inactive | PXR counter 35
CC(=O)C1=C(C)NC(SCC(=O)c2ccc(Cl)cc2)=C(C#N)C1c1ccco1 (stereo unspecified)	none (no result: Hep lipid drop)
CCOC(=O)N1CCC(NC(=O)c2cccn3c(=O)c4cc(Br)ccc4nc23)CC1	AHR activator 90 (no result: Hep lipid drop) | AHR act confirm 111 | PXR counter 18
CC(C)C(C)(C#N)NC(=O)CSc1nnc(-c2ccncc2)n1Cc1ccccc1 (stereo unspecified)	none (no result: Hep lipid drop)
Cc1cc(NS(=O)(=O)c2ccc(NC(=O)Cc3ccc(Cl)c(F)c3)cc2)no1	none (no result: Hep lipid drop, SR-BI DiI-HDL act, AHR activator, SR-BI DiI inh, CR mimetic SO)
CC(C)Cn1c(/C=C/c2ccccc2)nc2ccccc21	AHR activator 84 | AHR act confirm 119 | PXR counter 68
COc1cc2c3c(c1)C1(C(=O)N3C(C)(C)C=C2C)C(C#N)=C(N)Oc2cc(O)ccc21 (stereo unspecified)	AHR activator 93.3 | AHR act confirm inactive | PXR counter inactive
CCOC(=O)[C@@]12CCCC=C1N(CCc1ccc(Cl)cc1)C(=O)[C@H]2CC(=O)NCc1cccc2ccccc12	none (no result: Hep lipid drop, SR-BI DiI-HDL act, AHR activator, SR-BI DiI inh, CR mimetic SO)
CCOC(=O)c1cc(-c2ccc(C)cc2)n(CCC(=O)NC(C)CC)c1C (stereo unspecified)	none
COC(=O)c1sccc1NC(=O)c1ccc(C(C)C)cc1	AHR activator 95 | AHR act confirm 97 | PXR counter 15
CC(=O)N1CCN(S(=O)(=O)c2ccccc2)C1c1ccccc1 (stereo unspecified)	AHR activator 102 (no result: Hep lipid drop) | AHR act confirm inactive | PXR counter 63
Cc1cccc(C(=O)Nc2ccnc(-c3cccnc3)n2)c1	none
Cc1cc(C(F)(F)F)n2ncc(-c3ccc(F)cc3)c2n1	AHR activator 88 | AHR act confirm 120 | PXR counter 23
COc1ccc(C2=NCCn3nc4cc(C(F)(F)F)ccc4c32)cc1	AHR activator 80 (no result: Hep lipid drop) | AHR act confirm 69 | PXR counter 42
Cc1cc(-c2n[nH]c(=S)n2/N=C/c2sccc2C)n[nH]1	AHR activator 111.5 | AHR act confirm 91.5 | PXR counter 25.0
CCc1nc(NCCCn2ccnc2)c2oc3ccccc3c2n1	AHR activator 109 (no result: Hep lipid drop) | AHR act confirm 114 | PXR counter 41
COc1ccccc1-c1cccc2c3c([nH]c12)[C@@H]1C[C@H]2[C@@H](CN1CC3)[C@H](C)ON2C	none (no result: Hep lipid drop, SR-BI DiI-HDL act, AHR activator, SR-BI DiI inh, CR mimetic SO)
Cc1cccc(C(=O)Nc2ccnc(-c3ccncc3)n2)c1	AHR activator 98.7 | AHR act confirm 47.7 | PXR counter inactive
CCn1c(C)c(C(C)=O)c(N2CCN(c3ccc(OC)cc3)CC2)nc1=S	AHR activator 86 | AHR act confirm inactive | PXR counter 26
COc1ccc(S[C@]2(C(=O)N3CCOCC3)CC(=O)N(c3ccc(Cl)cc3)[C@@H]2c2ccc(OC)cc2)cc1	none (no result: Hep lipid drop, SR-BI DiI-HDL act, AHR activator, SR-BI DiI inh, CR mimetic SO)
CN1CCN(CCCNC(=O)c2cc3c(-c4ccc(Cl)cc4)nn(C)c3s2)CC1	AHR activator 97.8 (no result: Hep lipid drop) | AHR act confirm 101.7
O=C(CSc1nnc(-c2cccnc2)n1-c1ccc(Cl)cc1)c1ccc(F)cc1	none (no result: Hep lipid drop, SR-BI DiI-HDL act, AHR activator, SR-BI DiI inh, CR mimetic SO)
CCCCN(CC)C(=O)CSc1nc2n[nH]c(C)c2c(=N)n1-c1cccc(C)c1	AHR activator 86 | AHR act confirm inactive | PXR counter 147
O=C(c1ccccn1)N1N=C2/C(=C/c3ccc(F)cc3)CCCC2C1c1ccc(F)cc1 (stereo unspecified)	AHR activator 93.9 | AHR act confirm 95.0 | PXR counter 49.0
CCOc1ccc(/C=N/NC(=O)c2c(C)n(C)c3ccc(OC)cc23)cc1	none
COC(=O)C1CN(Cc2ccc(F)cc2)CCS(=O)(=O)N1Cc1cn(Cc2ccc(F)cc2)nn1 (stereo unspecified)	none (no result: Hep lipid drop, SR-BI DiI-HDL act, AHR activator, SR-BI DiI inh, CR mimetic SO)
COc1ccc(-n2c(SCC(=O)c3ccc4ccccc4c3)nnc2-c2ccccc2)cc1	none (no result: Hep lipid drop, SR-BI DiI-HDL act, AHR activator, SR-BI DiI inh, CR mimetic SO)
CCc1nc(Nc2ccccc2F)c2oc3ccccc3c2n1	AHR activator 94 | AHR act confirm 95 | PXR counter 42
Nc1c(Cl)cc(-c2csc(NCCc3nc4cc(Cl)c(Cl)cc4n3CCCO)n2)cc1Cl	AHR activator 131 (no result: Hep lipid drop) | AHR act confirm 113 | PXR counter 82
Cc1ccccc1Nc1n[nH]c(C)c1[N+](=O)[O-]	AHR activator 80 | AHR act confirm 106 | PXR counter 22
COc1ccc(N2CCN(C(=O)c3cc4c(-c5ccc(Cl)cc5)nn(C)c4s3)CC2)cc1	AHR activator 90.1 (no result: Hep lipid drop) | AHR act confirm 121.3 | PXR counter 33.1
CCCC(=O)Nc1nc(C)c(-c2csc(Nc3ccccc3OC)n2)s1	AHR activator 79 (no result: Hep lipid drop) | AHR act confirm 101 | PXR counter 34
O=c1c2ccccc2ncn1-c1ccc(Cl)cc1	AHR activator 112 | AHR act confirm 115 | PXR counter inactive
CCOc1ccc(-n2c(SCC(=O)NN=Cc3ccc(C(=O)O)cc3)nnc2-c2cccnc2)cc1	none (no result: Hep lipid drop, SR-BI DiI-HDL act, AHR activator, SR-BI DiI inh, CR mimetic SO)
CC(=O)Oc1ccccc1/C=C/c1ccc2ccccc2[n+]1C	AHR activator 111.2 | AHR act confirm inactive | PXR counter 13.9
CCN(CC)c1ccc(/C=C2\NC(=O)NC2=O)cc1	AHR activator 87.8 | AHR act confirm 56.5 | PXR counter 11.3
Cn1nnnc1SCC(=O)Nc1ccc2c(c1)OCO2	AHR activator 103.0 | AHR act confirm 114.8 | PXR counter 16.5
COc1ccc(-c2nnc(N)s2)cc1	none (no result: Hep lipid drop)
O=C(/C=C/c1cccc(F)c1)Nc1nccs1	none
Clc1ccccc1Cn1nnc(-c2ccccc2)n1	none
CCOC(=O)c1sc(NC(=O)c2ccccc2)cc1C	none
CCCCCn1c(=O)[nH]c2cc(C(=O)Nc3ccc(OC)cc3)ccc2c1=O	none (no result: SMARCA2 act)
O=C(Nc1cnccn1)Nc1ccccc1Cl	none
O=S1(=O)c2ccc(N3CCCC3)cc2Oc2ccccc2CN1Cc1cn(Cc2ccc(F)cc2)nn1	none (no result: Hep lipid drop, SR-BI DiI-HDL act, AHR activator, SR-BI DiI inh, CR mimetic SO)
Cc1cc(C)c2sc(NNC(=O)C3COc4ccccc4O3)nc2c1 (stereo unspecified)	AHR activator 103 | AHR act confirm 69 | PXR counter 25
O=C(CCc1ccccc1)N[C@H]1[C@@H](OC(=O)c2cccnc2)CCC[C@@]12C(=O)N(Cc1ccccc1)c1ccccc12	none (no result: Hep lipid drop, SR-BI DiI-HDL act, AHR activator, SR-BI DiI inh, CR mimetic SO)
Cc1cccc(NC(=O)Nc2c(-c3ccc(C(F)(F)F)cc3)nc3ncccn23)c1	none (no result: Hep lipid drop, SR-BI DiI-HDL act, AHR activator, SR-BI DiI inh, CR mimetic SO)

Compound activity deposited in PubChem BioAssay by several laboratories.
